Calls of active or inactive are those of the source. The rule behind the calls is not given here.
Experiments:
B16-F10 [1] = assay: Effect on total cell surface glycosylation in mouse B16F10 cells assessed as inhibition of biotinylated PHA-L lectin binding at 102.4 uM after 3 days by flow cytometry; format: cell-based; details: b16-f10, 72 h
In short: (§1)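 B16-F10 cells were exposed 3 days to 102.4 µM compound or DMSO. Staining used biotinylated lectins (AAL 5, PNA 5, GSL-I 1, LCA 1, PHA-L 1, PSA 1, SJA 1, WGA 1 µg/ml) in carbo-free blocking buffer with 1 mM CaCl and 1 mM MgCl for 45-60 min at 4 °C, then streptavidin-PE for 20 min at 4 °C. Flow cytometry read-out was MFI, mean ± SEM from two independent experiments.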

[2] = Inhibition of sialyltransferase in mouse 9464D cells assessed as decrease in lectin binding after 3 days by biotinylated MAL2 lectin and streptavidin-PE based flow cytometry; format: cell-based
In short: (§2)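 Each cell line was incubated 3 days with increasing compound concentrations or equivalent DMSO. Cells were stained with biotinylated MALII (5 µg/ml) in carbo-free blocking buffer with 1 mM CaCl/MgCl for 45-60 min at 4 °C, washed in PBS/1% BSA/0.02% azide, then stained with streptavidin-PE for 20 min at 4 °C. For flow cytometry, MFI was normalized to control as % lectin binding.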

[3] = Inhibition of sialyltransferase in human THP1 cells assessed as decrease in lectin binding after 3 days by biotinylated MAL2 lectin and streptavidin-PE based flow cytometry; format: cell-based; in short: as §2
B16-F10 [4] = assay: Inhibition of sialyltransferase in mouse B16-F10 cells assessed as recovery time for sialylation at 51.2 uM pretreated for 3 days followed by washing and re-seeding and measured after 6 days by biotinylated MAL2 lectin-based flow cytometry; format: cell-based
In short: (§3)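 B16-F10 cells were pretreated 3 days with 25.6 or 51.2 µM compound or DMSO, washed, reseeded, and sampled daily for 6 days. They were stained with biotinylated MALII (5 µg/ml, 45-60 min, 4 °C) plus streptavidin-PE. Flow cytometry MFI was normalized to control as % lectin binding.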

B16-F10 [5] = assay: Relative inhibitory potency, ratio of SiaFAc to compound EC50 for inhibition of sialyltransferase in mouse B16-F10 cells; format: cell-based
[6] = Inhibition of sialyltransferase in HEK293 cells assessed as decrease in lectin binding after 3 days by biotinylated MAL2 lectin and streptavidin-PE based flow cytometry; format: cell-based, Homo sapiens; in short: as §2
B16-F10 [7] = assay: Inhibition of sialyltransferase in mouse B16-F10 cells assessed as recovery time for sialylation at 25.6 uM pretreated for 3 days followed by washing and re-seeding and measured after 6 days by biotinylated MAL2 lectin-based flow cytometry; format: cell-based; in short: as §3
B16-F10 [8] = assay: Cytotoxicity against mouse B16F10 cells assessed as reduction in metabolic activity at 204.8 uM after 3 days by MTT assay; format: ADME, cell-based; details: b16-f10, 72 h
B16-F10 [9] = assay: Effect on total cell surface glycosylation in mouse B16F10 cells assessed as inhibition of biotinylated AAL-lectin binding at 102.4 uM after 3 days by flow cytometry; format: cell-based; details: b16-f10, 72 h; in short: as §1
B16-F10 [10] = assay: Effect on total cell surface glycosylation in mouse B16F10 cells assessed as inhibition of biotinylated GSL1-lectin binding at 102.4 uM after 3 days by flow cytometry; format: cell-based; details: b16-f10, 72 h; in short: as §1
[11] = Inhibition of sialyltransferase in mouse EL4 cells assessed as decrease in lectin binding after 3 days by biotinylated MAL2 lectin and streptavidin-PE based flow cytometry; format: cell-based; in short: as §2
B16-F10 [12] = assay: Cytotoxicity against mouse B16F10 cells assessed as reduction in metabolic activity at <51.2 uM after 3 days by MTT assay; format: ADME, cell-based; details: b16-f10, 72 h
B16-F10 [13] = assay: Inhibition of sialyltransferase in mouse B16-F10 cells assessed as reduction in CMP-Sia pool at 51.2 uM after 1 to 24 hrs using fluorinated compounds by reverse-phase ion pairing chromatography/triple quadrupole mass spectrometric analysis; format: cell-based
In short: (§4)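 B16-F10 cells were incubated 1, 2, 4, 8 or 24 h with 51.2 µM fluorinated analogue or DMSO. Cells were washed with ammonium carbonate buffer (pH 7.4) and snap-frozen in liquid nitrogen. Extraction was twice for 3 min with cold 40% acetonitrile/40% methanol/20% water, followed by centrifugation for 3 min and vacuum drying.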

B16-F10 [14] = assay: Effect on total cell surface glycosylation in mouse B16F10 cells assessed as inhibition of biotinylated LCA-lectin binding at 102.4 uM after 3 days by flow cytometry; format: cell-based; details: b16-f10, 72 h; in short: as §1
B16-F10 [15] = assay: Effect on total cell surface glycosylation in mouse B16F10 cells assessed as inhibition of biotinylated PNA lectin binding at 102.4 uM after 3 days by flow cytometry; format: cell-based; details: b16-f10, 72 h; in short: as §1
[16] = biological target: N-acylneuraminate cytidylyltransferase (Mus musculus, UniProt Q99KK2); assay: Prodrug activation in mouse B16F10 cells assessed as CMAS-mediated CMP-SiaFR levels at 51.2 uM after 1 to 24 hrs using fluorinated compounds by reverse-phase ion pairing chromatography/triple quadrupole mass spectrometric analysis; format: cell-based; in short: as §4
N-acylneuraminate cytidylyltransferase, sequence (Q99KK2 whole entry): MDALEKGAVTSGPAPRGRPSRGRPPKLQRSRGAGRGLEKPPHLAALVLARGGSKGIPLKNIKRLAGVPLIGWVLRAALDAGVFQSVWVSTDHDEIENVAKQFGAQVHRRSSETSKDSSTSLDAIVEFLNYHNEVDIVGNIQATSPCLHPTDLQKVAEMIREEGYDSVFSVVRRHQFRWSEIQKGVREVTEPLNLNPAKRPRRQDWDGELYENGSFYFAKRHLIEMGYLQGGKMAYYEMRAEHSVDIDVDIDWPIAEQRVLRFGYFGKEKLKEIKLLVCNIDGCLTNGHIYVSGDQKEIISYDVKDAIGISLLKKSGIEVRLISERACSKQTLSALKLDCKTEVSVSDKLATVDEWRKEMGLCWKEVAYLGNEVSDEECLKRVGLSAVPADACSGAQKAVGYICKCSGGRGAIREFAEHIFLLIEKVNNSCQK

[17] = Inhibition of sialyltransferase in human HeLa cells assessed as decrease in lectin binding after 3 days by biotinylated MAL2 lectin and streptavidin-PE based flow cytometry; format: cell-based; in short: as §2
B16-F10 [18] = assay: Effect on total cell surface glycosylation in mouse B16F10 cells assessed as inhibition of biotinylated WGA-lectin binding at 102.4 uM after 3 days by flow cytometry; format: cell-based; details: b16-f10, 72 h; in short: as §1
B16-F10 [19] = assay: Effect on total cell surface glycosylation in mouse B16F10 cells assessed as inhibition of biotinylated PSA-lectin binding at 102.4 uM after 3 days by flow cytometry; format: cell-based; details: b16-f10, 72 h; in short: as §1
[20] = Inhibition of sialyltransferase in mouse B16F10 cells assessed as decrease in lectin binding after 3 days by biotinylated MAL2 lectin and streptavidin-PE based flow cytometry; format: cell-based; in short: as §2
B16-F10 [21] = assay: Effect on total cell surface glycosylation in mouse B16F10 cells assessed as inhibition of biotinylated SJA-lectin binding at 102.4 uM after 3 days by flow cytometry; format: cell-based; details: b16-f10, 72 h; in short: as §1

EC50 [2] | EC50 [3] | EC50 [6] | EC50 [11] | Drug metabolism [16] | EC50 [17] | EC50 [20] | SMILES | Activity (B16-F10 [1]) | TIME (B16-F10 [4]) | Ratio EC50 (B16-F10 [5]) | sialylation recovery time (B16-F10 [7]) | Activity (B16-F10 [8]) | Activity (B16-F10 [9]) | Activity (B16-F10 [10]) | Activity (B16-F10 [12]) | Activity (B16-F10 [14]) | Activity (B16-F10 [15]) | Activity (B16-F10 [18]) | Activity (B16-F10 [19]) | Activity (B16-F10 [21]) | further results
8.91 µM | 0.45 µM | 2.02 µM | 42 µM | Metabolite_Detected | 2.02 µM | 1.78 µM | CCOC(=O)N[C@H]1[C@H]([C@H](OC(C)=O)[C@@H](COC(C)=O)OC(C)=O)OC(OC(C)=O)(C(=O)OC)[C@H](F)[C@@H]1OC(C)=O (stereo partly specified) | Non-Toxic | 120 to 144 h | 15 | Active | Non-Toxic | Non-Toxic | Non-Toxic | Non-Toxic | Non-Toxic | Non-Toxic | Non-Toxic | Non-Toxic | Non-Toxic | inhibition (B16-F10 [13]): Active
> 102 µM | 8.5 µM | 45.2 µM | > 102 µM | Metabolite_Detected | 53 µM | 26.8 µM | COC(=O)C1(OC(C)=O)O[C@@H]([C@H](OC(C)=O)[C@@H](COC(C)=O)OC(C)=O)[C@H](NC(C)=O)[C@@H](OC(C)=O)[C@H]1F (stereo partly specified) | Non-Toxic | 48 to 72 h |  | Active | Non-Toxic | Non-Toxic | Non-Toxic | Non-Toxic | Non-Toxic | Non-Toxic | Non-Toxic | Non-Toxic | Non-Toxic | 
> 102 µM | 10.4 µM | 26.2 µM | > 102 µM | Metabolite_Detected | 62.3 µM | 40.6 µM | C#CCCC(=O)N[C@H]1[C@H]([C@H](OC(C)=O)[C@@H](COC(C)=O)OC(C)=O)OC(OC(C)=O)(C(=O)OC)[C@H](F)[C@@H]1OC(C)=O (stereo partly specified) | Non-Toxic | 48 to 72 h | 1 | Active | Non-Toxic | Non-Toxic | Non-Toxic | Non-Toxic | Non-Toxic | Non-Toxic | Non-Toxic | Non-Toxic | Non-Toxic | 
10.7 µM | 0.42 µM | 1.19 µM | 51 µM | Metabolite_Detected | 1.65 µM | 0.72 µM | C#CCOC(=O)N[C@H]1[C@H]([C@H](OC(C)=O)[C@@H](COC(C)=O)OC(C)=O)OC(OC(C)=O)(C(=O)OC)[C@H](F)[C@@H]1OC(C)=O (stereo partly specified) | Non-Toxic | 120 to 144 h | 37 | Active | Non-Toxic | Non-Toxic | Non-Toxic | Non-Toxic | Non-Toxic | Non-Toxic | Non-Toxic | Non-Toxic | Non-Toxic | inhibition (B16-F10 [13]): Active
